A short description of data set [1]: Blood brain barrier permeability in Wistar rat brain at 20 uM by LC-MS/MS analysis. The format is ADME, tissue-based. The essentials: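 Right cerebral hemisphere of rat perfused with buffer containing test agent (20 µM) at 4.9 mL/min for 1 min.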
Data set [2] is described as follows: Substrate activity at PYSOCA in human CMEC/D3 cells assessed as transporter-mediated drug uptake measured for 2 mins at 37degC in presence of diphenhydramine. The format is ADME, cell-based. Summed up:
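Uptake by hCMEC/D3 cells was measured at various substrate concentrations, at 37 °C for 2 min, with or without diphenhydramine (100 µM). Data were analysed by Michaelis-Menten and Lineweaver-Burk plots using nonlinear least-squares regression (Eqs. 1 and 2). Mean ± S.E., n = 4.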

Data set [3] in a line: Substrate activity at PYSOCA in human CMEC/D3 cells assessed as transporter-mediated drug uptake measured for 2 mins at 37degC in presence of clonidine. The format is ADME, cell-based.
The nature of data set [4]: Substrate activity at PYSOCA in human CMEC/D3 cells assessed as transporter-mediated drug uptake measured for 2 mins at 37degC in presence of decynium-22. The format is ADME, cell-based.
Data set [5] can be described thus: Substrate activity at PYSOCA in human CMEC/D3 cells assessed as transporter-mediated drug uptake measured for 2 mins at 37degC in presence of tramadol. Type of data set: ADME, cell-based.
Data set [6] is described as follows: Substrate activity at PYSOCA in human CMEC/D3 cells assessed as transporter-mediated drug uptake measured for 2 mins at 37degC. The format is ADME, cell-based.
Data set [7] is described as follows: Substrate activity at PYSOCA in human CMEC/D3 cells assessed as transporter-mediated drug uptake measured for 2 mins at 37degC in presence of L-carnitine. Type of data set: ADME, cell-based.
A further data set addresses Histone deacetylase 1 (Homo sapiens, UniProt Q13547). In words: Inhibition of recombinant human C-terminal FLAG/His-tagged HDAC1 expressed in baculovirus infected Sf9 insect cells using HDAC substrate 3 measured after 30 mins by fluorescence assay.
In data set [8] the target is T1, Protein deacetylase HDAC6 (Homo sapiens) (UniProt Q9UBN7).
T1 sequence (whole entry): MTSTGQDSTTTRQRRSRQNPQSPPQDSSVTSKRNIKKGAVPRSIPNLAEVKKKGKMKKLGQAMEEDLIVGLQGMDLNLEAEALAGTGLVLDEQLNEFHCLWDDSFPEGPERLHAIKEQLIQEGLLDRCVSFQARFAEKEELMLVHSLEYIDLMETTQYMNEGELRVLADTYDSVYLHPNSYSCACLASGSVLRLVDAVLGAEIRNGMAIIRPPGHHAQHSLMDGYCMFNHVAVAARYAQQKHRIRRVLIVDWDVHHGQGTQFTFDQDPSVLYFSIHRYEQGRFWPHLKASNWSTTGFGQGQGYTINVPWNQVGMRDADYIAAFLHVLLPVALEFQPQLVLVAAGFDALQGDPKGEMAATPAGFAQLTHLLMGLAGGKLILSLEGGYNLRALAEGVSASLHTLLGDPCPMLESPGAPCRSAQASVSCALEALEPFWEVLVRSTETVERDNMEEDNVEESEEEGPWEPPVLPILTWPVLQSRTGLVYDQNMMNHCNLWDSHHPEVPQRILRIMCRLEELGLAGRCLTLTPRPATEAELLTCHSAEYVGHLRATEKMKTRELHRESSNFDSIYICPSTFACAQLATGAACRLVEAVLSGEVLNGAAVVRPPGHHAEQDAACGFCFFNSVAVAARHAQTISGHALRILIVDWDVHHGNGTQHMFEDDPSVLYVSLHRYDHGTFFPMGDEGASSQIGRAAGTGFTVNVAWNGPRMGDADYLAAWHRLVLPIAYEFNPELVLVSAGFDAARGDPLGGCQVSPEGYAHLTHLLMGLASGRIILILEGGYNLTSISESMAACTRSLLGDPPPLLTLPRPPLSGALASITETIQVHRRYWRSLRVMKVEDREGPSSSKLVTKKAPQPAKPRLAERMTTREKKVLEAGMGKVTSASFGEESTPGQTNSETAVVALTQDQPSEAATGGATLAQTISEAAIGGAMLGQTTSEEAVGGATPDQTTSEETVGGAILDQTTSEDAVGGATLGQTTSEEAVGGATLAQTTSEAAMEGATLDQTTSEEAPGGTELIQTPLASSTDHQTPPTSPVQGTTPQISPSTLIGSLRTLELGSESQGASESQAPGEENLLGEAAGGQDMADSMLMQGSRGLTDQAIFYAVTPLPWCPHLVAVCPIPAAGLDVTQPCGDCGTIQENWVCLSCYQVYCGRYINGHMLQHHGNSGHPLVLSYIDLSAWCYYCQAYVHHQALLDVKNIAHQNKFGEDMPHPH
In words: Inhibition of recombinant human HDAC6 expressed in baculovirus infected insect cells at 30 uM using HDAC substrate 3 measured after 30 mins by fluorescence assay relative to control.

Data set [9] can be described thus: Substrate activity at PYSOCA in human CMEC/D3 cells assessed as transporter-mediated drug uptake clearance assessed per mg protein at 4degC measured up to 10 mins. The format is ADME, cell-based. The essentials: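 Uptake by hCMEC/D3 cells followed over time at 37 °C or 4 °C. Clearance was calculated from the initial linear slope, expressed per mg protein. Mean ± S.E., n = 4.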

Data set [10] is described as follows: Substrate activity at PYSOCA in human CMEC/D3 cells assessed as transporter-mediated drug uptake measured for 2 mins at 37degC in presence of varenicline. Type of data set: ADME, cell-based.
A short description of data set [11]: Substrate activity at PYSOCA in human CMEC/D3 cells assessed as transporter-mediated drug uptake measured for 2 mins at 37degC in presence of MPP+. Type of data set: ADME, cell-based.

A value given as a limit tells only on which side of the number the result lay.

By IC50 is commonly meant the concentration at which inhibition is half-maximal. By inhibition is commonly meant the share of the control response that was lost under treatment.

Chain of Histone deacetylase 1 (Q13547 whole entry): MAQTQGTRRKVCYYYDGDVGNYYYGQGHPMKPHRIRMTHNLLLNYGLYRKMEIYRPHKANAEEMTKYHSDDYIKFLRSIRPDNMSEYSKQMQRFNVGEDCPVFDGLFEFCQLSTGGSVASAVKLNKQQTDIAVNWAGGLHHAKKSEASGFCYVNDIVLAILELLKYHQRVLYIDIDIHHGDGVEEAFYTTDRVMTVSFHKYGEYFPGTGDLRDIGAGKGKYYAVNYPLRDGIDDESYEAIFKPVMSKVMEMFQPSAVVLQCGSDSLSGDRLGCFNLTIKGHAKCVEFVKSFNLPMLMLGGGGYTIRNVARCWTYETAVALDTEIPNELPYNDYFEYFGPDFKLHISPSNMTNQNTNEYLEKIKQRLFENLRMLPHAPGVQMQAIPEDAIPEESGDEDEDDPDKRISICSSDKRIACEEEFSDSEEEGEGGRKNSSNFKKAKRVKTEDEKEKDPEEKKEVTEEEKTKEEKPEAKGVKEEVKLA

In turn, `COc1ccc(CN(CCN(C)C)c2ccc(C(=O)Nc3ccccc3N)cn2)cc1` returned a pBBB in data set [1] of 42.4 microL/min/g. The Activity entry in [2] is given as “Not Active”; in [3], “Not Active”; in data set [4] it was “Active”; in data set [5], “Not Active”; in data set [6] it was “Dose-dependent effect”; in [7] it was “Active”. Moreover, the figures for the Activity entry in [9], in data set [10] and in data set [11] were “Not Active”, “Not Active” and “Active”, respectively. For the same compound, the IC50 on Histone deacetylase 1 came out at 1.5 µM. For the same compound, the inhibition in data set [8] is < 10%.

The record behind these values is ChEMBL document CHEMBL4196230, “Design, Synthesis, and Blood-Brain Barrier Transport Study of Pyrilamine Derivatives as Histone Deacetylase Inhibitors” (ACS Med Chem Lett, 2018).
